# Assay outcomes deposited in PubChem by several laboratories.
# TMEM16A inh – TMEM16A chloride channel inhibitors, primary screen, cell-based, HTS; Anoctamin-1 (Mus musculus), Q8BHY3; HEK293 TMEM16A/YFP iodide influx fluorescence, ionomycin; normalized B-score (activity score, 25-100; higher = stronger inhibition) at 10 µM; hit rate 1.2% among 310,000; AID 588511, 2011;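 active means ratio plate-corrected score three or more library SD toward inhibition, starting fluorescence score within five deviations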;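 further: score derived from kinetic fluorescence span divided by baseline fluorescence per well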
# TMEM16A act – TMEM16A chloride channel activators or potentiators, primary screen, cell-based, HTS | Anoctamin-1 (Mus musculus), Q8BHY3 | HEK293 TMEM16A/YFP-H148Q/I152L, iodide quench fluorescence; stronger effect = lower value | B-score at 10 µM | hit rate 0.3% among 340,000 | AID 623877, 2012;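 active means fluorescence-ratio B-score plate-corrected deviation score at least 3 library SD below zero, with starting fluorescence score within 5 deviations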;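 further: channel opened by trigger with iodide after compound preincubation; score built on the fluorescence ratio of max minus min over baseline; more negative score means more quench and so TMEM16A activation or potentiation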
# UBC13 inh – UBC13 polyubiquitin chain formation inhibitors, primary screen, biochemical, TR-FRET, uHTS; inhibition, % at 20 µM; Ubiquitin-conjugating enzyme E2 N (Homo sapiens), P61088; hit rate 0.47% among 330,000; in the data active means inhibition above about 45%, passing the limit was not always enough
# FID counter – compounds displacing fluorescent DNA intercalator, primary screen, artefact control for HCV NS3 helicase inhibitor project, biochemical, FID fluorescence. DNA fluorescent intercalator displacement. inhibition, % at 7.9 µM. hit rate 0.17% among 290,000; in the data active means inhibition above about 37%;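 further: 0% = vehicle and 100% = reference compound; higher means more ethidium bromide displaced from hairpin DNA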
# Apaf-1 inh – inhibitors of human Apaf-1 apoptosome, primary screen, biochemical, DEVD-Rh110 fluorescence, uHTS | Apoptotic protease-activating factor 1 (Homo sapiens), O14727 | reconstituted apoptosome caspase-3 activity | hit rate 0.71% among 330,000 | AID 489030, 2010 | inhibition, % at 20 µM; active means inhibition of at least 40% at 20 µM;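 further: plate controls were DMSO wells for no effect and DEVD-CHO caspase inhibitor wells for full effect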
#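 System: reconstituted apoptosome with Apaf-1, cytochrome c, caspase-9, procaspase-3, dATP; Signal: Rh110 fluorescence intensity; Schedule: 30 min compound preincubation, 50 min activation, room temperature; Reagent: cytochrome c trigger plus (Z-DEVD)2-Rh110 caspase-3 substrate.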
# TMEM16A reconf – TMEM16A chloride channel inhibitors, confirmation, cell-based, re-confirmation | shares compounds with TMEM16A inh | HEK293 TMEM16A/YFP-H148Q, iodide quench fluorescence; ionomycin added to raise cell calcium | inhibition, % at 10 µM | hit rate 39% among 2,300 | AID 652189, 2013;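 active means mean duplicate percent inhibition, scaled so buffer wells are 0 and the reference blocker 100, over three buffer SD above buffer mean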
# HEK293 Ca mobil – calcium mobilization in TMEM16A/YFP HEK293 cells, confirmation, counter-screen for TMEM16A inhibitor project. calcium response (% of ionomycin), % at 10 µM. Fluo4 calcium mobilization. hit rate 2% among 2,300. shares compounds with TMEM16A inh;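 active means duplicate-averaged calcium signal over 20% of the ionomycin maximum, relative to buffer baseline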;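 further: each well's signal is peak minus trough fluorescence divided by its pre-addition baseline; 0% = buffer wells and 100% = ionomycin wells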
# Parental YFP cnt – iodide YFP quench changes in parental YFP-HEK293, counter-screen for TMEM16A inhibitor project, cell-based; ionomycin; shares compounds with TMEM16A inh; YFP ratio F(max-min)/F0 at 10 µM; 2,300 tested, under 10 active;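 active means yellow fluorescent protein signal ratio exceeding the buffer control mean by over 5 SD of those controls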;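 further: ratio is mean of duplicate wells from kinetic YFP trace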
# ClC-1 rat inh – ClC-1 chloride channel inhibition, selectivity assay for TMEM16A inhibitor project, cell-based, voltage-dependent ClC-1. shares compounds with TMEM16A inh. AID 652236, 2013. CHO ClC-1-YFP, iodide influx fluorescence quench; iodide control reads 0, buffer control 100. ratio percent, % at 10 µM. 2,300 tested, under 10 active;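 active means duplicate-mean ratio percent above the mean of iodide-only control wells, which defines zero, plus 5 of their SD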;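 further: higher percent means stronger block of ClC-1 iodide influx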
# Target sequence (P35524 whole entry, looked up): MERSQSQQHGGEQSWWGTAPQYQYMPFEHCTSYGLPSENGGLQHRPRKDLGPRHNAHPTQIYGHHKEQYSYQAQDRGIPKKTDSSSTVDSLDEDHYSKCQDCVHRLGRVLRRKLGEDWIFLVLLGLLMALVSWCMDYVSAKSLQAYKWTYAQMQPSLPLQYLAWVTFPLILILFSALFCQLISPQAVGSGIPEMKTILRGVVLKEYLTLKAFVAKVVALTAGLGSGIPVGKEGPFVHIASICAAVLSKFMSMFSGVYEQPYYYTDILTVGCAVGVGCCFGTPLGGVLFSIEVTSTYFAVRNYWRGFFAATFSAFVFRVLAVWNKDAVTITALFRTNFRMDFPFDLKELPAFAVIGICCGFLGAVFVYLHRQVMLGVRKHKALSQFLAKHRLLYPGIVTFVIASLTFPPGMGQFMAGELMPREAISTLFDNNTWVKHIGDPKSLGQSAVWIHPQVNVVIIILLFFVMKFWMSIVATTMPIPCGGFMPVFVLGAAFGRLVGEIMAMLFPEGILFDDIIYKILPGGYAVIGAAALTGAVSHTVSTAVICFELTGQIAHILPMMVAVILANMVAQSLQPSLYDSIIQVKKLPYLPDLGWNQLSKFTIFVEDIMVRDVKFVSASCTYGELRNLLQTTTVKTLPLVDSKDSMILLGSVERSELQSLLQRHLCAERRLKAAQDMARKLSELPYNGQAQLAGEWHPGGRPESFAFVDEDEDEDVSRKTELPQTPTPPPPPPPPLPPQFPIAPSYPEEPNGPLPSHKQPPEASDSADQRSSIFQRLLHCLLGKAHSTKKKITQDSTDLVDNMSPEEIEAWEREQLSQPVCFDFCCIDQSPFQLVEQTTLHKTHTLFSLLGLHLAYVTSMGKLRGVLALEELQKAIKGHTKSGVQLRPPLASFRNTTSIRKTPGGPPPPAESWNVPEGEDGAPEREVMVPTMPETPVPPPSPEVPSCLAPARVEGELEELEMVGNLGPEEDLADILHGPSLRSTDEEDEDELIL
# * hit, by the source's call; i = inactive; . = not tested or not shown. Rows were chosen to be rich in hits. Some 2.4% of all compounds tested hit in one or more screens of this group.
SMILES,TMEM16A inh,TMEM16A act,UBC13 inh,FID counter,Apaf-1 inh,TMEM16A reconf,HEK293 Ca mobil,Parental YFP cnt,ClC-1 rat inh
COc1ccc(/C=N/NC(=O)c2cccc3ccccc23)c(OC)c1OC,i,i,-3.7,.,1.6,.,.,.,.
N#Cc1c(N)n(CCOC(=O)c2cccc([N+](=O)[O-])c2)c2nc3ccccc3nc12,i,i,-29.4,2.7,17.0,.,.,.,.
CCCCOC(=O)Nc1ccc(N2CCCCC2)cc1,i,i,2.7,-11.0,3.2,i,i,-1.06,-4.5
COc1ccc(CCNc2nc(-c3ccc(O)cc3)cs2)cc1OC,100*,i,-6.4,-19.3,-0.2,30.5%*,i,-0.965,-31.5
CCN(CC)S(=O)(=O)c1ccc(NC(=O)Nc2cccc(C(F)(F)F)c2)cc1,100*,i,-4.2,-3.4,-9.9,43.5%*,i,-1.25,-9.5
CC(=O)c1ccc(OCCCC(=O)N2CCN(S(=O)(=O)c3ccc(C(C)C)cc3)CC2)cc1,25*,i,-1.5,.,11.3,i,i,-1.04,-11.5
CCCCn1c(N)c(N(CC(C)C)C(=O)CCCn2c(=O)oc3ccccc32)c(=O)[nH]c1=O,i,i,1.2,.,-0.2,.,.,.,.
O=C(CCc1ccccc1)NNC(=O)C1CCCCC1,i,i,-7.5,-3.4,-11.4,.,.,.,.
CC(O)CNCc1ccccc1C(F)(F)F (stereo not drawn),i,i,7.3,2.6,-8.1,.,.,.,.
COc1ccc(C(=O)C2C(c3ccc(-c4ccccc4[N+](=O)[O-])o3)NC(=O)NC2(O)C(F)(F)F)cc1 (stereo not drawn),i,i,-30.2,-16.0,22.4,.,.,.,.
Cc1cccc(C(=O)OCC(=O)Nc2ccc(N3CCCCC3)cc2)c1O,i,i,-1.9,-1.9,-10.1,i,i,-1.21,-16.5
CCOC(=O)c1oc2ccc(S(=O)(=O)Nc3ccc4c(c3)n(C)c(=O)n4C)cc2c1C,25*,i,6.0,-7.0,15.2,i,i,-1.27,-11.0
Cc1sc(NC(=O)CSc2nnc3scc(-c4ccccc4)n23)c(C#N)c1C,25*,i,12.5,-3.1,-19.2,i,i,-1.09,-8.5
O=C(NCCCN1CCN(Cc2ccccc2)CC1)C1CCN(c2nnc(-n3cccc3)s2)CC1,i,i,32.8,11.2,18.2,.,.,.,.
Cc1ccc(C)c(-c2cc(C(=O)Nc3sc(C)c(C)c3C(N)=O)c3ccccc3n2)c1,i,i,-0.8,-0.4,3.9,.,.,.,.
CCN(CC)S(=O)(=O)c1ccc(S(=O)(=O)Nc2c(C)nn(C)c2C)cc1,25*,i,-5.3,.,7.7,29.5%*,i,-0.907,-5.0
O=S(=O)(c1ccc(SCc2ccc(Cl)cc2)nc1)N1CCCC1,.,i,-14.9,.,13.0,.,.,.,.
O=c1c(N=Nc2ccc(O)cc2)c(-c2ccccc2)[nH]n1-c1ccc([N+](=O)[O-])cc1,i,i,-100.9,0.3,-22.0,.,.,.,.
CCCCCCNc1cc2n(c(=O)n1)CCc1cc(OC)c(OC)cc1-2,i,i,10.6,-17.5,0.4,i,i,-1.03,-12.5
CCOC(=O)c1cnc(-n2nc(C)cc2C)nc1NC1CCCC1,25*,i,-6.2,-28.0,9.0,54.5%*,i,-0.953,-38.5
CCOC(=O)N1CCN(Cc2nc(N)nc(Nc3ccc(Oc4ccccc4)cc3)n2)CC1,25*,i,8.5,-27.0,28.4,17.0%*,i,-1.11,-5.0
Cc1cccc(OCCCSc2nc3ccccc3[nH]2)c1,100*,i,9.5,-9.7,11.2,17.0%*,i,-1.12,-8.5
Cc1nc(-c2cccc(NC(=O)COc3ccc(Cl)cc3)c2)cs1,25*,i,-0.8,-32.0,20.0,i,i,-1.06,-5.0
Cc1nc(NNC(=O)c2ccc([N+](=O)[O-])cc2)cc(-c2ccccc2)n1,i,i,-5.6,0.7,-2.5,.,.,.,.
CCOc1cc(CNCCO)cc(Br)c1OCc1ccccc1Cl,25*,i,42.6,28.6,12.0,i,i,-1.16,-18.0
SMILES,TMEM16A inh,TMEM16A act,UBC13 inh,FID counter,Apaf-1 inh,TMEM16A reconf,HEK293 Ca mobil,Parental YFP cnt,ClC-1 rat inh
Fc1ccccc1OCCSc1nnnn1-c1ccccc1,i,i,8.1,-11.5,2.3,22.0%*,i,-0.868,2.0
COc1ccc(NC2CCCN(C(=O)CCCn3cncn3)C2)cc1OC (stereo not drawn),i,i,-5.8,1.0,-6.0,.,.,.,.
Cc1ccnc(NC2OC(=O)c3ccccc32)c1 (stereo not drawn),i,i,0.0,2.1,4.5,.,.,.,.
CC/C(=N\NC(=O)c1ccncc1)C12CC3CC(CC(C3)C1)C2,i,i,0.7,-0.3,6.5,.,.,.,.
C/C(=N\N1CCN(Cc2ccccc2Cl)CC1)c1ccc([N+](=O)[O-])cc1,i,i,1.9,-10.2,-13.1,.,.,.,.
C=Cc1ccc(C(=O)NC2CCCN(Cc3ccccc3F)C2)cc1 (stereo not drawn),i,i,5.4,-1.7,1.6,.,.,.,.
CCOc1ccc(C(=O)NCC(C)NC(=O)c2ccc(OCC)cc2)cc1 (stereo not drawn),25*,i,-3.7,-9.2,22.2,i,i,-0.789,-11.0
CNc1c(NC(=O)c2ccc3c(c2)OCO3)c(=O)oc2ccccc12,i,i,-4.4,-0.2,-3.2,.,.,.,.
CCOC(=O)C1CCN(C(=O)Nc2cc(Cl)cc(Cl)c2)CC1,i,i,-3.7,-17.5,-34.6,.,.,.,.
O=C(Nc1ccc(F)cc1)c1ccccc1NS(=O)(=O)N1CCCC1,25*,i,6.2,-1.2,4.9,27.5%*,i,-1.19,-6.0
CCCOC(=O)c1ccc(-c2c(C)noc2-c2ccc(OC)cc2O)o1,100*,i,13.3,-7.6,3.7,i,i,-1.15,-20.5
CCOC(=O)CNC(=O)CSc1nc2sc(C)c(C)c2c(=O)n1C,i,i,6.4,-3.1,-2.8,i,i,-1.01,-3.0
O=C(COC(=O)c1cccc(NC(=O)c2ccco2)c1)c1ccc(Br)cc1,100*,i,-7.9,-2.0,18.1,i,i,-0.933,-10.5
